By T/C is commonly meant the result in the treated group divided by that in the control group, in per cent. As usually defined, the Ki is the dissociation constant of the complex between target and ligand, obtained from inhibition or displacement. Low readings indicate higher affinity, high ones lower affinity.

Experimental findings from ChEMBL document CHEMBL1122622, “Carbocyclic analogues of xylofuranosylpurine nucleosides. Synthesis and antitumor activity” (J Med Chem, 1984) are described below.

Experiment [1] concerns Mus musculus. Nature of the experiment: Compound was evaluated for the in vivo antitumor activity against P388 leukemia cells after injecting the compound intraperitoneally at a dose of 2 mg/kg in mice (treatment schedule 1-9 days). Type of experiment: functional. The settings on record: route intraperitoneal. In short, it runs like this: (§1)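 BDF1 male mice, eight per group, implanted ip with 10⁶ P388 leukemia cells. Drug given ip in 0.5 mL saline. Schedules varied between groups; the 100 mg/kg/day regimen was dosed qd 1-9.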

Experiment [2] concerns Mus musculus. In words: Compound was evaluated for the in vivo antitumor activity against P388 leukemia cells after injecting the compound intraperitoneally at a dose of 50 mg/kg in mice. Type of experiment: functional. The settings on record: route intraperitoneal. Summed up:
as §1

Experiment [3] deals with Mus musculus. In words: Compound was evaluated for the in vivo antitumor activity against p388 leukemia cells after injecting the compound intraperitoneally at a dose of 5 mg/kg in mice. Format: functional. The settings on record: route intraperitoneal. Summed up:
as §1

Experiment [4] concerns Mus musculus. Nature of the experiment: Compound was evaluated for the in vivo antitumor activity against P388 leukemia cells after injecting the compound intraperitoneally at a dose of 1 mg/kg in mice. Type of experiment: functional. The settings on record: route intraperitoneal. In short, it runs like this:
as §1

The test system of experiment [5] is Mus musculus. Nature of the experiment: (§2) Compound was evaluated for the in vivo antitumor activity against P388 leukemia cells after injecting the compound intraperitoneally at a dose of 5 mg/kg in mice. Format: functional. The settings on record: route intraperitoneal. In short, it runs like this: as §1
For experiment [6], the system named is Mus musculus. Described as §2. Format: functional. The settings on record: route intraperitoneal. In short, it runs like this:
as §1
The source holds these as a separate data set.

Experiment [7] deals with Mus musculus. In words: Compound was evaluated for the in vivo antitumor activity against p388 leukemia cells after injecting the compound intraperitoneally at a dose of 2 mg/kg in mice. Type of experiment: functional. The settings on record: route intraperitoneal. In short, it runs like this:
as §1

Experiment [8] has as its target Adenosine deaminase (Bos taurus) (UniProt P56658). In words: Compound was evaluated for competitive inhibition of adenosine deaminase and expressed as Ki.
The species entered for experiment [9] is Mus musculus. Nature of the experiment: Effective dose by 50% was evaluated. Type of experiment: functional. Summed up: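 P388 mouse lymphoid leukemia cells were grown in culture in the presence of the compound, and the concentration giving 50% effect on growth was taken as the ED₅₀.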

Adenosine deaminase (Bos taurus), sequence (P56658 whole entry, looked up): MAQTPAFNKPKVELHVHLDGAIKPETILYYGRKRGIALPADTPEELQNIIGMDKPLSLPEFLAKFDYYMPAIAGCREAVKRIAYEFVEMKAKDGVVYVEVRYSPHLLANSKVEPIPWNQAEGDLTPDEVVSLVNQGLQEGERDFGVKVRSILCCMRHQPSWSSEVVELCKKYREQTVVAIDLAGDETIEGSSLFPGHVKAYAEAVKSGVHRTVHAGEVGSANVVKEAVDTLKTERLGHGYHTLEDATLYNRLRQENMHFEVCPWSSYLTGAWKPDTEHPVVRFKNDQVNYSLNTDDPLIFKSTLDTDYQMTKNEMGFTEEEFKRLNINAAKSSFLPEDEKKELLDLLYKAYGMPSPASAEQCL

For `Nc1ncnc2c1nnn2C1CC(CO)C(O)C1O` (configuration not stated), the Survival time came to 16.1 days in the experiment on Mus musculus [1]; 19.5 days in the experiment on Mus musculus [2]; 13.9 days in the experiment with Mus musculus [4]; 17.9 days in the experiment with Mus musculus [5]; 18.4 days in the experiment on Mus musculus [6]. Moreover, the T/C with Mus musculus [2] stood at 226%; with Mus musculus [3] it was 173%; in the experiment on Mus musculus [4] it was 128%; in the experiment on Mus musculus [5], 175%; in the experiment with Mus musculus [7] it was 149%.

For the compound `Nc1ncnc2c1ncn2[C@@H]1C[C@H](CO)[C@@H](O)[C@H]1O` [ARISTEROMYCIN], the Ki in experiment [8] is 9.9 µM. The ED50 in the experiment filed under Mus musculus [9] was determined as 67 µM.
